molecular target: T1, OR1A1 (Homo sapiens) (UniProt Q9P1Q5); details: stereoisomer not certain
T1 sequence (whole entry): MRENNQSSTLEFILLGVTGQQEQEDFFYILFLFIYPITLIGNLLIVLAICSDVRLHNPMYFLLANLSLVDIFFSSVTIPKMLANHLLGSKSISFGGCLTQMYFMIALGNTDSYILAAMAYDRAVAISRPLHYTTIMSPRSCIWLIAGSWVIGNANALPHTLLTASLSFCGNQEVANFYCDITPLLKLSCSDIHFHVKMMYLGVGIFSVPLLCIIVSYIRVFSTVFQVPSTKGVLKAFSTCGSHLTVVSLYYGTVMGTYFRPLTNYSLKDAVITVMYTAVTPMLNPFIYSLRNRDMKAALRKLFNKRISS
How it was run: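 Values were gathered from published papers (main text and supplementary material), with extra details requested from the original authors when needed, and checked for typos and inconsistencies. Each receptor–molecule pair is called responsive (active) if the original authors judged the measured signal statistically different from baseline, and non-responsive (inactive) otherwise. Assay methods varied by source, often transient mammalian cell-line luciferase assays. Recorded details include cell line, G-protein, co-transfected protein and tags.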

SMILES | odorant receptor agonist call
CCOC(C)OCC | inactive
COc1ccc(C)cc1O | inactive
CCC(=O)C(C)=O | inactive
C=C(C)C1CC=C(C)C(O)C1 (stereo unspecified) | active
CCOC(=O)CC(C)C | inactive
C=C1CCC2(C(C)C)CC12 (stereo unspecified) | inactive
CCC=O | inactive
CCc1nccnc1CC | inactive
CC=CC(=O)C1=C(C)C=CCC1(C)C | inactive
C=CCOC(=O)CCCCCC | active
CCCCS | inactive
Cc1cnccn1 | inactive
O=C(O)CCc1ccccc1 | inactive
COCCC(C)(C)S | inactive
CC(=O)OCC=Cc1ccccc1 | inactive
CCC(S)C(C)=O (stereo unspecified) | inactive
CCC=CCCC=O | inactive
CC(C)=CCCC(C)=CCO | active

SMILES | odorant receptor agonist call
CCCC(S)CCO (stereo unspecified) | inactive
CC(=O)CC(C)(C)S | inactive
CC1(C)C2CC=C(C=O)C1C2 (stereo unspecified) | inactive
CN(C)C | inactive
CCCCCCCO | active
CCCCCCOC(C)=O | inactive
CCCCCC1CCCC(=O)O1 (stereo unspecified) | inactive
CC=O | inactive
CCOC(=O)C(C)CC (stereo unspecified) | inactive
COc1cc(C(=O)O)ccc1O | inactive
CCOC(=O)CCC(C)C | inactive
C=CC(C)(O)CCC=C(C)CCC=C(C)C (stereo unspecified) | active
CC(=O)c1ccc(C)cc1 | inactive
CCCC(=O)C(C)=O | inactive
CCc1ccc(O)c(OC)c1 | inactive
CC12CCC(CC1=O)C2(C)C (stereo unspecified) | inactive
CCCCCC=O | inactive
CCCCCC(C)O (stereo unspecified) | inactive
